Data on three compounds can be found in paper PMC6810844 (Cellular and molecular life sciences : CMLS, 2019).

In test [1] the target is T1, BoSGBPMLG-A (Bacteroides ovatus, UniProt A0AAN3A7L1).
T1 sequence (A0AAN3A7L1 23-558): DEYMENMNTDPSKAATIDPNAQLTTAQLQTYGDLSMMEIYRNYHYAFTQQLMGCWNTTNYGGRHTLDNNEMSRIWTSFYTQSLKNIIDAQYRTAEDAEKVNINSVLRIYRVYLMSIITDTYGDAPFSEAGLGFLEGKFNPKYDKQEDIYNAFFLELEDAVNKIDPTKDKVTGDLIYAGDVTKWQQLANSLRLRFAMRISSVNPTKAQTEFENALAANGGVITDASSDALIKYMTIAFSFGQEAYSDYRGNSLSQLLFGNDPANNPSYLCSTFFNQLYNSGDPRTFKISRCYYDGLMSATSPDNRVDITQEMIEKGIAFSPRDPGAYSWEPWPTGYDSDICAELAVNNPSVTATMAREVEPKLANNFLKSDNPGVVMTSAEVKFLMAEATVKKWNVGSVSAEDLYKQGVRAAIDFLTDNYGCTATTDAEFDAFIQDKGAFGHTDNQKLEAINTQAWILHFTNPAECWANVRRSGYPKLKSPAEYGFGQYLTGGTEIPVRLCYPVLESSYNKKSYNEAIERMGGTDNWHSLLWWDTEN
Put plainly: isothermal titration calorimetry. The class given is binding. Particulars: 50 mM sodium phosphate pH 7.0, 25 °C. The procedure, abridged:
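Recombinant His6-tagged protein was expressed in E. coli BL21(DE3), Ni-IMAC purified, and exchanged into 50 mM sodium phosphate pH 7.0. In the cell: 20–100 µM protein at 25 °C, stirred at 280 rpm. Injections: 2 µL, then 24 × 10 µL of 2.5–4.0 mg/mL polysaccharide or 1–2 mM oligosaccharide. Heat recorded. Molar polysaccharide Ka assumed a hexasaccharide motif for MLG and a Glc8-backbone motif for XyG.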
On the technique in general: Isothermal titration calorimetry measures the heat released or taken up as one component is titrated into another.

The target of test [2] is T2, BoSGBPMLG-B (Bacteroides ovatus, UniProt A0ABU3IRL2).
T2 sequence (A0ABU3IRL2 22-420): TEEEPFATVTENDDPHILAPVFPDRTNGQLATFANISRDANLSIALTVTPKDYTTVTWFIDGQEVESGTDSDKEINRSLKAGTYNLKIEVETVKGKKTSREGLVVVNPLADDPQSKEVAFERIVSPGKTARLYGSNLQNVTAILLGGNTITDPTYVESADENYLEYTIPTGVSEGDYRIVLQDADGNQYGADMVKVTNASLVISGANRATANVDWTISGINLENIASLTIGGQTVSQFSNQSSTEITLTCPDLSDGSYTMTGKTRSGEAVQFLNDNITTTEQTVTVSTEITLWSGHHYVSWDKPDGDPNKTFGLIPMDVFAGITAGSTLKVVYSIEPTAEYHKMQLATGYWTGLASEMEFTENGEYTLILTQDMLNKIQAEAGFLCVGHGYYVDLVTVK
Briefly: isothermal titration calorimetry. In kind it is binding. Conditions: 50 mM sodium phosphate pH 7.0, 25 °C; n fixed at 1. The procedure, abridged: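 His6-tagged protein was produced in E. coli BL21(DE3) and purified by nickel affinity. Titrations ran at 25 °C in 50 mM sodium phosphate pH 7.0, except bMLG, which used 10 mM HEPES pH 7.0. 20–100 µM protein in the cell received one 2 µL injection, then 24 × 10 µL of 2.5–4.0 mg/mL polysaccharide or 1–2 mM oligosaccharide, with stirring at 280 rpm. MLG Ka was converted from g/L assuming a hexasaccharide motif.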

For the compound `OC[C@H]1O[C@@H](O[C@H]2[C@H](O)[C@@H](O)[C@H](O[C@H]3[C@H](O)[C@@H](O)[C@H](O[C@H]4[C@H](O)[C@@H](O)[C@H](O[C@H]5[C@H](O)[C@@H](O)[C@H](O[C@H]6[C@H](O)[C@@H](O)C(O)O[C@@H]6CO)O[C@@H]5CO)O[C@@H]4CO)O[C@@H]3CO)O[C@@H]2CO)[C@H](O)[C@@H](O)[C@@H]1O` (stereo partly drawn) [Cellohexaose], the “Ka (M^-1) / BoSGBPMLG-A” value in test [1] (n fixed at 1) is reported as “(3.39 ± 0.03) × 10^3”. The “Ka (M^-1) / BoSGBPMLG-B” value in test [2] is given as “(3.1 ± 0.06) × 10^3”.

Turning to `OC[C@H]1O[C@@H](O[C@H]2[C@H](O)[C@@H](O)[C@H](O[C@@H]3[C@@H](O)[C@H](O[C@H]4[C@H](O)[C@@H](O)[C@H](O[C@H]5[C@H](O)[C@@H](O)[C@H](O[C@H]6[C@H](O)[C@@H](CO)OC(O)[C@@H]6O)O[C@@H]5CO)O[C@@H]4CO)O[C@H](CO)[C@H]3O)O[C@@H]2CO)[C@H](O)[C@@H](O)[C@@H]1O` (stereo partly drawn) [MLG6, G4G3G4G4G3G], in test [1], the “Ka (M^-1) / BoSGBPMLG-A” value is “(1.44 ± 0.04) × 10^4”. For the same compound, the “Ka (M^-1) / BoSGBPMLG-B” value in test [2] is recorded as “(3.16 ± 0.19) × 10^3”.

Regarding `OC[C@H]1O[C@@H](O[C@H]2[C@H](O)[C@@H](O)[C@H](O[C@H]3[C@H](O)[C@@H](O)[C@H](O[C@@H]4[C@@H](O)[C@H](O[C@H]5[C@H](O)[C@@H](O)[C@H](O[C@H]6[C@H](O)[C@@H](O)[C@H](O[C@H]7[C@H](O)[C@@H](CO)OC(O)[C@@H]7O)O[C@@H]6CO)O[C@@H]5CO)O[C@H](CO)[C@H]4O)O[C@@H]3CO)O[C@@H]2CO)[C@H](O)[C@@H](O)[C@@H]1O` (stereo partly drawn) [MLG7, G4G4G3G4G4G3G], the “Ka (M^-1) / BoSGBPMLG-A” value in test [1] is listed as “(4.51 ± 0.34) × 10^4”. Moreover, in test [2], the “Ka (M^-1) / BoSGBPMLG-B” value is given as “(4.69 ± 0.13) × 10^3”.
